Results reported in ChEMBL document CHEMBL1138329, “Pharmacokinetic/pharmacodynamic model-guided identification of hypoxia-selective 1,2,4-benzotriazine 1,4-dioxides with antitumor activity: the role of extravascular transport” (J Med Chem, 2007).

Experiments:
HT-29 [1] = assay: Effect on human HT29 cells under hypoxic conditions assessed as drug level causing 10% clonogenic survival; format: functional
Summary of the method: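 HT29 suspensions (1 or 2 × 10^6 cells/mL) in serum-free medium were stirred under 5% CO2/95% N2 for 90 min. Drug was added from deoxygenated DMSO stock at a level giving about 10% survival at 1 h, and samples were taken up to 3 h. Clonogenic survival (14 days, methylene blue) was fitted with the HPLC concentration–time data, and the 10% survival exposure was interpolated.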

HT-29 [2] = assay: Ratio of IC50 for HT29 cells under oxic conditions to hypoxic conditions after 4 hrs; format: functional, Homo sapiens
SiHa [3] = assay: Ratio of IC50 for SiHa cells under oxic conditions to hypoxic conditions after 4 hrs; format: functional, Homo sapiens
[4] = Solubility in culture medium in presence of 5% fetal calf serum; format: physicochemical; conditions: culture medium with 5% fetal calf serum
HT-29 [5] = assay: Cytotoxicity against human HT29 cells under hypoxic conditions after 4 hrs; format: functional, cell-based; conditions: HT-29, 4 h
SiHa [6] = assay: Cytotoxicity against human SiHa cells under hypoxic conditions after 4 hrs; format: functional, cell-based
HT-29 [7] = assay: Diffusion coefficient, D in HT29 multicellular layers; format: ADME, cell-based; conditions: human
Summary of the method: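 HT29 multicellular layers were grown 3 days on collagen-coated Teflon membranes, equilibrated 60 min under 95% O2/5% CO2 at 37 °C, then placed in a diffusion chamber. Donor and receiver were sampled up to 5 h and assayed by HPLC. D came from fitting both profiles to a Fickian model with membrane and MCL in series, corrected by support-only Ds.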

[8] = Cmax in CD1 mouse at 750 umol/kg, ip; format: ADME, organism-based; set-up: dose 750 umol/kg, route intraperitoneal; conditions: in vivo
Summary of the method: (§1)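 Single i.p. dose to CD-1 homozygous nude mice, drug as HCl salt in 0.9% saline, 5% DMSO/saline or lactate buffer (pH 4.0). Plasma total drug measured by HPLC at 75 or 100% of MTD (MTD from 1.33-fold dose steps, 6 mice). Noncompartmental analysis gave AUC, Cmax and t1/2.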

[9] = AUC in CD1 mouse at 750 umol/kg, ip; format: ADME, organism-based; conditions: plasma; summary of the method: as §1
[10] = Half life in CD1 mouse at 750 umol/kg, ip; format: ADME, organism-based; conditions: in vivo; summary of the method: as §1
Mus musculus = assay: Toxicity in ip dosed CD1 mouse; format: organism-based; conditions: in vivo
Summary of the method: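 MTD in CD-1 homozygous nude mice after single i.p. doses (HCl salts in saline, 5% DMSO/saline or lactate buffer pH 4.0), escalated in 1.33-fold increments. MTD taken as the highest dose causing no death, no body weight loss >15% and no other severe morbidity in any of 6 mice.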

| SMILES | solubility [4] [mM] | D (HT-29 [7]) [cm²/s] | Activity (HT-29 [1]) [µM·h] | Ratio IC50 (HT-29 [2]) | Ratio IC50 (SiHa [3]) | IC50 (HT-29 [5]) [nM] | IC50 (SiHa [6]) [nM] | Cmax [8] [µM] | AUC [9] [µM·h] | half-life [10] [min] | MTD (Mus musculus) [µmol/kg] |
| --- | --- | --- | --- | --- | --- | --- | --- | --- | --- | --- | --- |
| CC(C)c1ccc2c(c1)[n+]([O-])c(NCCN1CCOCC1)n[n+]2[O-] | 30 |  | 217.8 | 14 | 33 | 45100 | 15500 |  |  |  |  |
| CC1CCCC(C)N1CCNc1n[n+]([O-])c2ccccc2[n+]1[O-] (stereo unspecified) | 48 | 6.81e-07 | 5.7 | 15 | 41 | 2200 | 900 |  |  |  |  |
| [O-][n+]1nc(NCCN2CCCCC2)[n+]([O-])c2cc(Cl)ccc21 | 3.2 | 1.1e-06 |  | 19 | 18 | 400 | 200 |  |  |  |  |
| [O-][n+]1nc(NCCN2CCCCC2)[n+]([O-])c2ccccc21 | > 49 | 7.23e-07 | 2.8 | 24 | 55 | 1800 | 1100 |  |  |  |  |
| CCOc1ccc2c(c1)[n+]([O-])c(NCCCN1CCOCC1)n[n+]2[O-] | > 51 |  | 260.6 | 52 | 140 | 18000 | 7600 |  |  |  |  |
| COc1ccc2c(c1)[n+]([O-])c(NCCN1CCOCC1)n[n+]2[O-] | 48 |  |  | >39 | 70 | 103000 | 40900 |  |  |  |  |
| Cc1ccc2c(c1)[n+]([O-])c(NCCN1CCOCC1)n[n+]2[O-] | > 46 | 4.52e-07 | 134 | 55 | 86 | 21800 | 8300 | 132 | 86.8 | 15.4 | 1000 |

The next lines start with results.

| solubility [4] [mM] | D (HT-29 [7]) [cm²/s] | SMILES | Activity (HT-29 [1]) [µM·h] | Ratio IC50 (HT-29 [2]) | Ratio IC50 (SiHa [3]) | IC50 (HT-29 [5]) [nM] | IC50 (SiHa [6]) [nM] | Cmax [8] [µM] | AUC [9] [µM·h] | half-life [10] [min] | MTD (Mus musculus) [µmol/kg] |
| --- | --- | --- | --- | --- | --- | --- | --- | --- | --- | --- | --- |
| 45 |  | CCN(CC)CCNc1n[n+]([O-])c2ccc(C(C)C)cc2[n+]1[O-] | 18.6 | 122 | 113 | 2000 | 800 |  |  |  |  |
| 38 | 1.87e-07 | CN(C)CCCNc1n[n+]([O-])c2ccccc2[n+]1[O-] | 7.8 | 49 | 82 | 3400 | 2300 |  |  |  |  |
| 49 |  | Cc1ccc2c(c1)[n+]([O-])c(NCCCN1CCC(C#N)C1)n[n+]2[O-] (stereo unspecified) | 62.2 | 54 | 54 | 14100 | 9200 |  |  |  |  |
| 42 |  | CC(C)c1ccc2c(c1)[n+]([O-])c(NCCN(C)C)n[n+]2[O-] | 11.6 | 120 | 104 | 1900 | 1100 |  |  |  |  |
| > 48 |  | CCN(CC)CCNc1n[n+]([O-])c2ccc(C(C)(C)C)cc2[n+]1[O-] | 33.1 | 37 | 90 | 4300 | 900 |  |  |  |  |
| 23 |  | CCN(CC)CCNc1n[n+]([O-])c2ccc(Cl)cc2[n+]1[O-] |  | 43 | 28 | 300 | 200 |  |  |  |  |
| 0.6 |  | CCCN(CCC)CCNc1n[n+]([O-])c2ccc(Cl)cc2[n+]1[O-] |  | 9 | 21 | 600 | 300 |  |  |  |  |
| 32 | 1.75e-06 | CCCN(CCC)CCNc1n[n+]([O-])c2ccc(C(C)(C)C)cc2[n+]1[O-] | 66.6 | 18 | 35 | 8300 | 3800 |  |  |  |  |
